Measured values collected from several papers.
Protocols differ between the studies behind these lines.
Target: Mitogen-activated protein kinase kinase kinase 19 (MAP3K19, Homo sapiens, UniProt Q56UN5)
One construct used (Q56UN5 1-1328): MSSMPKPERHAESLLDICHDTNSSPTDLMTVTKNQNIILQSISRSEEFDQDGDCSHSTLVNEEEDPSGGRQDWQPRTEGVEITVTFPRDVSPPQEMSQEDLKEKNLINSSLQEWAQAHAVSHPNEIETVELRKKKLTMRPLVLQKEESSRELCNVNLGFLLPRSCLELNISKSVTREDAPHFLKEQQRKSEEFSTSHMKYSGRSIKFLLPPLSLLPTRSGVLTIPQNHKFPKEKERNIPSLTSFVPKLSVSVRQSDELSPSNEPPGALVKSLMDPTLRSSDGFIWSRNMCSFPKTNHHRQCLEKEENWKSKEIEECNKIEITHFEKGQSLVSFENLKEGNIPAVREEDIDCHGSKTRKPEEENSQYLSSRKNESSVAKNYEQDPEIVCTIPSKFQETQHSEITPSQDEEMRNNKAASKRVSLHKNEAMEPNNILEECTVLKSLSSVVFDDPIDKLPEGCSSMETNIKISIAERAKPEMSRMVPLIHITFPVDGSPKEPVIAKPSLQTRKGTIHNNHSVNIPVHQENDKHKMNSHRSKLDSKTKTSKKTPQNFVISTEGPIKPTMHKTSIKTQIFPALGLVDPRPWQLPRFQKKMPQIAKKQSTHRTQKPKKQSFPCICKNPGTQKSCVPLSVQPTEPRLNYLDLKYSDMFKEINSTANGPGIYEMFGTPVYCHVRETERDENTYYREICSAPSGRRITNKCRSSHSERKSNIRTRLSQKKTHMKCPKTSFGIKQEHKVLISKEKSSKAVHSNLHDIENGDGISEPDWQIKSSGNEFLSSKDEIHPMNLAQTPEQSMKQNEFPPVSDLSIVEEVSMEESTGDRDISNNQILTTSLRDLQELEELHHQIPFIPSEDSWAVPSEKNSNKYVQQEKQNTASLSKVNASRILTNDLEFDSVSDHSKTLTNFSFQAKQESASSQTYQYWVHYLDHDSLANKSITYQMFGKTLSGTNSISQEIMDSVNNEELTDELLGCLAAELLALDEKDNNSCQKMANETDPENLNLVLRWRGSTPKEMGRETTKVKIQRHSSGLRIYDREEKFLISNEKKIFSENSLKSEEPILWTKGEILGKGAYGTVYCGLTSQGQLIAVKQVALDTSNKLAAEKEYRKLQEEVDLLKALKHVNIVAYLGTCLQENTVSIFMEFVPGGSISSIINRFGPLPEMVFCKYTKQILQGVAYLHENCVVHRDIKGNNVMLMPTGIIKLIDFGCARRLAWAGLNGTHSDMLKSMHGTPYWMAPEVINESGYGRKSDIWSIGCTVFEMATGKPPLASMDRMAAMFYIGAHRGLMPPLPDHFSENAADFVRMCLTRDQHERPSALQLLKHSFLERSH

| SMILES | assay | conditions | remaining binding |
| --- | --- | --- | --- |
| O=C(c1ccc(Nc2nccc(-c3cc4ccccc4s3)n2)cc1)N1CCC(N2CCCC2)CC1 | binding, competition with immobilised ligand | 1 µM | 0% |
| COc1ccc2c(c1)O[C@@H](c1ccc(OC)c(OC)c1)C[C@H]2NC(=O)C1(c2ccc3c(c2)OC(F)(F)O3)CC1 | cell-free assay, competition with immobilised ligand | 1 µM | 83% |
| CN(CCCC(F)(F)F)c1nccc(-c2cnn3ncccc23)n1 | binding | 1 µM | 95% |
| CNC(=O)[C@@H]1CC[C@@H](n2c(-c3ccc4cnccc4c3)nc3ccc(C(=O)NCc4cccc(C(N)=O)c4)cc32)C1 | binding, competition with immobilised ligand | 1 µM | 100% |
| c1cncc(-c2cccc(Nc3nccc(NC4CCCCC4)n3)c2)c1 | binding, competition with immobilised ligand | 10 µM | 18% |
| CN(C)c1nccc(-c2cnc3ncccn23)n1 | binding | 1 µM | 79% |
| CCCOc1ccc([C@@H]2[C@@H](C(=O)O)[C@H](c3ccc4c(c3)OCO4)CN2CC(=O)Nc2c(CC)cccc2CC)cc1 | cell-free assay, competition with immobilised ligand | 1 µM | 93% |
| CC1CCCN1c1nccc(-c2cnn3ncccc23)n1 (centres unmarked) | binding | 1 µM | 95% |
| CNCc1ccccc1-c1csc([C@H](C)Nc2nc(C)nc3cc(OC)c(OC)cc23)c1 | cell-free assay, competition with immobilised ligand | 1 µM | 78% |
| O=C(NCCCN1CCOCC1)c1ccc(Nc2ncc(Cl)c(-c3ccc(Cl)s3)n2)cc1 | binding, competition with immobilised ligand | 1 µM | 0% |
| CC(=O)N1CCC(c2ccc(C(=O)NC3=NCCN3)cc2C(F)(F)F)CC1 | cell-free assay, competition with immobilised ligand | 1 µM | 100% |
| CCN1CCN(Cc2ccc(C(=O)Nc3ccc(C)c(Oc4ccc5c(c4)CC(=O)N5)c3)cc2C(F)(F)F)CC1 | binding, competition with immobilised ligand | 1 µM | 100% |
| Nc1ncc2c(n1)-c1c([nH]c3ccc(C#CC4CC4)cc13)CCCC2 | binding, competition with immobilised ligand | 1 µM | 64% |
| CC(=O)C1=C(C)N(c2cccc(C(F)(F)F)c2)C(=O)N[C@@H]1c1ccc(C#N)nc1 | cell-free assay, competition with immobilised ligand | 1 µM | 93% |
| CN(c1nccc(-c2cnn3ncccc23)n1)C1CC1 | binding | 1 µM | 99% |
| Cc1cc(C)c(-n2ccn3nc(-c4cccnc4)cc23)cc1NC(=O)c1cc(C#N)cc(S(F)(F)(F)(F)F)c1 | cell-free assay, competition with immobilised ligand | 0.1 µM | 99.5% |
| COc1ccnn2ncc(-c3ccnc(N(C)C)n3)c12 | binding | 1 µM | 54% |
| O=C(c1ccc(Nc2ncc(Cl)c(-c3cc4ccccc4s3)n2)cc1)N1CCC(N2CCCC2)CC1 | binding, competition with immobilised ligand | 1 µM | 0% |
| N[C@H]1CCN(c2nccc(-c3cnn4ncccc34)n2)C1 | binding | 1 µM | 79% |
| O=C(NCC1CCOCC1)c1n[nH]cc1NC(=O)c1c(F)cccc1F | binding, competition with immobilised ligand | 1 µM | 52% |
